Reference: ChEMBL document CHEMBL1135471, “Sugar-modified conjugated diene analogues of adenosine and uridine: synthesis, interaction with S-adenosyl-L-homocysteine hydrolase, and antiviral and cytostatic effects” (J Med Chem, 2002)
Activity calls are given as the source filed them. The calls are words filed in the database; no cut-off is given here.

Assays:
[1] = system: Human immunodeficiency virus 1; experiment: Cytostatic concentration against […] virus strains IIIB and ROD, in T-lymphocytic MT-4 cells; format: functional; conditions: Human immunodeficiency virus 1, MT4
Procedure, shortened: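 T-lymphocytic MT-4 cells were tested alongside HIV-1 IIIB and HIV-2 ROD antiviral assays. The CC50 is the 50% cytostatic concentration for the MT-4 cells.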

[2] = system: E6SM; experiment: Minimum concentration required to cause a microscopically detectable alteration of normal cell morphology in human embryonic skin muscle (E6SM) cell cultures; format: functional; conditions: for minimal effective concentration: read-out: MEC
Procedure, shortened: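 E6SM cell cultures were examined by microscopy. The value is the minimum concentration giving a detectable alteration of normal cell morphology.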

[3] = Minimum cytotoxic concentration against vesicular stomatitis virus in HeLa cell cultures, was determined.; format: functional
[4] = system: Vero; experiment: Antiviral activity was evaluated in vero cell cultures.; format: functional; conditions: Chlorocebus sabaeus
[5] = Minimum cytotoxic concentration against Coxsackie B4 virus in HeLa cell cultures, was determined.; format: functional, Coxsackievirus B4
[6] = system: Vaccinia virus; experiment: Activity against vaccinia virus, was determined; No activity; format: functional, organism-based; conditions: Orthopoxvirus vaccinia
[7] = system: Human alphaherpesvirus 2; experiment: Activity against herpes simplex virus 2 (HSV-2) strain G, was determined; No activity; format: functional, organism-based
[8] = Minimum cytotoxic concentration against respiratory syncytial virus in HeLa cell cultures, was determined; format: functional
[9] = system: Vesicular stomatitis virus; experiment: Activity against vesicular stomatitis virus, was determined; No activity; format: functional, organism-based
[10] = system: Human alphaherpesvirus 3; experiment: 50 % effective concentration against Varicella-Zoster virus (VZV) was determined.; format: functional, organism-based
Procedure, shortened: (§1)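 Human embryonic lung (HEL) cells were used against CMV strains AD-169 and Davis and VZV strains YS, OKA, 07/1 and YS/R. EC50 values are for the antiviral effect. The minimum cytotoxic concentration and CC50 for HEL cells were measured alongside.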

[11] = system: Human alphaherpesvirus 1; experiment: Activity against herpes simplex virus 1 (HSV-1) strain KOS, was determined; No activity; format: functional, organism-based
[12] = target: T1, Adenosylhomocysteinase (Homo sapiens, UniProt P23526); experiment: Percent NAD+ content after incubation of AS-adenosylhomocysteine hydrolase (5.8 uM) with 100 uM of compound at 37 degree C for 20 min; format: functional
Procedure, shortened: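 Human AdoHcy hydrolase at 5.8 μM was preincubated with 100 μM inhibitor in 50 mM potassium phosphate, pH 7.2, with 1 mM EDTA, at 37 °C for 20 min. Cofactors were released with HClO4. NAD+ was quantified by C18 RP-HPLC (25 mM phosphate pH 3.2 with heptane sulfonic acid; acetonitrile gradient) with detection at 258 nm. Values are % NAD+ remaining.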
Target sequence in this assay (P23526 2-432 limits assumed): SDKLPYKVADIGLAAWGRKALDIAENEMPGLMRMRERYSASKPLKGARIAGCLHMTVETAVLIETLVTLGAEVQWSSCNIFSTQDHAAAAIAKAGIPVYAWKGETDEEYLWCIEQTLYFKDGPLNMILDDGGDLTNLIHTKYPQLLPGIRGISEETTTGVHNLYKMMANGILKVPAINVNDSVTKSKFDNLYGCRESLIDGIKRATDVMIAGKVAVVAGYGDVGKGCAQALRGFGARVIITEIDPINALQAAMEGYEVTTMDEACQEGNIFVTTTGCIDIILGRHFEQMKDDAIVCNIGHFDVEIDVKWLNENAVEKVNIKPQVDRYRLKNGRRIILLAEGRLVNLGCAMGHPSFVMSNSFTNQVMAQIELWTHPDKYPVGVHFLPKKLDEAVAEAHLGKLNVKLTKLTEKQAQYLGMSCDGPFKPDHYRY

[13] = system: HEL; experiment: 50 % cytotoxic concentration for human embryonic lung (HEL) cells; format: functional; procedure, shortened: as §1
[14] = system: HEL; experiment: Minimum cytotoxic concentration determined in embryonic lung (HEL) cells; format: functional, Homo sapiens; procedure, shortened: as §1
[15] = system: Vero; experiment: Antiviral activity (cytotoxicity) was evaluated in vero cell cultures.; format: functional, Chlorocebus sabaeus
[16] = target: T1, Adenosylhomocysteinase; experiment: Percent S-adenosyl-homocysteine hydrolase (210 nM) activity remaining after incubating with 100 uM at 37 degree C for 20 minutes
Procedure, shortened: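 Human enzyme preincubated with compound in 50 mM potassium phosphate pH 7.2, 1 mM EDTA. Residual activity measured in the synthetic direction: 1 mM Ado plus 1 mM Hcy, 37 °C, 1 min, stopped with HClO4. AdoHcy quantified by RP-HPLC at 258 nm. Duplicate determinations averaged.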
Target sequence in this assay (P23526 2-432 limits assumed): as above

[17] = system: Human alphaherpesvirus 2; experiment: Activity against herpes simplex virus 2 (HSV-2) […], was determined; No activity; format: functional, organism-based
[18] = system: Respiratory syncytial virus; experiment: Minimum cytotoxic concentration against respiratory syncytial virus in HeLa cell cultures; format: functional
[19] = system: Vero; experiment: Activity was evaluated in vero cell cultures; Cytotoxic; format: functional, cell-based; conditions: Chlorocebus sabaeus
[20] = system: Vaccinia virus; experiment: Minimum cytotoxic concentration against vaccinia virus, was determined; format: functional, organism-based; conditions: Orthopoxvirus vaccinia
[21] = system: Vesicular stomatitis virus; experiment: Minimum cytotoxic concentration against vesicular stomatitis virus in HeLa cell cultures; format: functional
[22] = system: Coxsackievirus B4; experiment: Minimum cytotoxic concentration against Coxsackie B4 virus in HeLa cell cultures; format: functional
[23] = target: T1, Adenosylhomocysteinase; experiment: Percent NAD+ content after incubation of S-adenosyl-homocysteine hydrolase (5.8 uM) with 100 uM of compound at 37 degree C for 20 min; format: functional
Procedure, shortened: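 Enzyme in 50 mM potassium phosphate pH 7.2 with 1 mM EDTA. After the inhibitor step, cofactors were released with 5 N HClO4. NAD+ was quantified by C18 RP-HPLC at 258 nm, using a 2–98% acetonitrile gradient over 25 min against 25 mM phosphate pH 3.2 containing 10 mM heptane sulfonic acid.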
Target sequence in this assay (P23526 2-432 limits assumed): as above

[24] = system: Human betaherpesvirus 5; experiment: 50 % effective concentration against cytomegalo virus (CMV); format: functional, organism-based; procedure, shortened: as §1
[25] = target: T1, Adenosylhomocysteinase; experiment: Inhibitory constant for S-adenosyl-homocysteine hydrolase, was determined using Kitz and Wilson equation {Kobs = Kinact. [I]/(Ki + [I])}.
Target sequence in this assay (P23526 whole entry): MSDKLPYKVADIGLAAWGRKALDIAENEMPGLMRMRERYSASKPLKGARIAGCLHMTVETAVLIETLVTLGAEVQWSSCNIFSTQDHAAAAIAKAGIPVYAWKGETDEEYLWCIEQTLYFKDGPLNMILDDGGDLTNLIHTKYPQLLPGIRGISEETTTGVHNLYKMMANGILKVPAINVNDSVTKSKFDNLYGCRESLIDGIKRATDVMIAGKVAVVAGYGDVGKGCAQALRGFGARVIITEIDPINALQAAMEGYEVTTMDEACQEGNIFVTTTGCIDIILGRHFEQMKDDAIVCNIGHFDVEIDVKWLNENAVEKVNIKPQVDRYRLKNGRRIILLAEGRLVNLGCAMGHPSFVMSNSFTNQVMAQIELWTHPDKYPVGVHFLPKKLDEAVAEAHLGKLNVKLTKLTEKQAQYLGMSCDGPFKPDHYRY

[26] = target: T1, Adenosylhomocysteinase; experiment: Inactivation constant for S-adenosyl-homocysteine hydrolase, was determined using Kitz and Wilson equation {Kobs = Kinact. [I]/(Ki + [I])}.
Target sequence in this assay (P23526 2-432 limits assumed): as the sequence (P23526 2-432 limits assumed) above

[27] = target: T1, Adenosylhomocysteinase; experiment: Inactivation constant for aS-adenosylhomocysteine hydrolase, was determined using Kitz and Wilson equation {Kobs = Kinact. [I]/(Ki + [I])}.
Target sequence in this assay (P23526 2-432 limits assumed): as above

[28] = system: HEL; experiment: Minimum cytotoxic concentration determined in embryonic lung (HEL) cells against human CMV, strains AD-169 and Davis and VZV, strains YS, OKA, 07/1, and YS/R; format: functional; procedure, shortened: as §1

Structure (SMILES) | CC50 [1] [µM] | minimal effective concentration [2] [µM] | MCC50 [3] [µM] | MCC [4] [µM] | MCC50 [5] [µM] | antiviral activity [6] | Antiviral activity against HSV-2 [7] | MCC50 [8] [µM] | antiviral activity [9] | antiviral activity against HSV-1 [11] | MEC50 [2] [µM] | MCC50 [15] [µM] | Activity [16] [%] | NAD+ content [23] [%] | Ki [25] [µM] | other results
CCOC(=O)/C=C\C=C\[C@H]1OC(n2ccc(=O)[nH]c2=O)[C@H](O)[C@@H]1O (some centres undefined) | 40 | > 40 | >200 | > 200 | >200 | inactive | inactive | >200 | inactive | inactive | – | – | – | – | – | EC50 [10]: 10 µM
Nc1ncnc2c1ncn2C1O[C@H](/C=C/C=C(Br)Br)[C@@H](O)[C@H]1O (some centres undefined) | 11 | – | >35 | – | >35 | inactive | inactive | >35 | inactive | inactive | 6.7 | >35000 | 48 | – | – | NAD+ content [12]: 93.1%; CC50 [13]: 54 µM; MCC50 [14]: 45 µM
O=c1ccn(C2O[C@H](/C=C/C=C(Br)Br)[C@@H](O)[C@H]2O)c(=O)[nH]1 (some centres undefined) | 300 | – | – | – | – | – | – | – | – | inactive | >40 | – | – | – | – | MCC50 [17]: inactive; MCC50 [18]: >=200 uM; Activity [19]: Toxic; MCC50 [20]: inactive; MCC50 [21]: >=200 uM; MCC50 [22]: >=200 uM
CCOC(=O)/C=C\C=C\[C@H]1OC(n2cnc3c(N)ncnc32)[C@H](O)[C@@H]1O (some centres undefined) | 160 | – | >200 | – | >200 | inactive | inactive | >200 | inactive | inactive | >40 | >200 | 1.8 | 36.2 | 13.7 | EC50 [24]: 18 µM; K inact [26]: 0.59 min⁻¹
CCOC(=O)/C=C/C=C/[C@H]1OC(n2cnc3c(N)ncnc32)[C@H](O)[C@@H]1O (some centres undefined) | 175 | – | >200 | – | >200 | inactive | inactive | >200 | inactive | inactive | >40 | >200 | 3.6 | 25.9 | 10 | K inact [27]: 0.7 min⁻¹; MCC50 [28]: >120 µM
CCOC(=O)/C=C/C=C/[C@H]1OC(n2ccc(=O)[nH]c2=O)[C@H](O)[C@@H]1O (some centres undefined) | > 370 | > 40 | >200 | > 200 | >200 | inactive | inactive | >200 | inactive | inactive | – | – | – | – | – | –
